Data on eleven compounds can be found in ChEMBL document CHEMBL1147539, “Synthesis and biological evaluation of novel, selective, nonsteroidal glucocorticoid receptor antagonists” (Bioorg Med Chem Lett, 2004).

For test [1], the target named is T1, Glucocorticoid receptor (Homo sapiens, UniProt P04150).
T1 sequence (P04150 whole entry): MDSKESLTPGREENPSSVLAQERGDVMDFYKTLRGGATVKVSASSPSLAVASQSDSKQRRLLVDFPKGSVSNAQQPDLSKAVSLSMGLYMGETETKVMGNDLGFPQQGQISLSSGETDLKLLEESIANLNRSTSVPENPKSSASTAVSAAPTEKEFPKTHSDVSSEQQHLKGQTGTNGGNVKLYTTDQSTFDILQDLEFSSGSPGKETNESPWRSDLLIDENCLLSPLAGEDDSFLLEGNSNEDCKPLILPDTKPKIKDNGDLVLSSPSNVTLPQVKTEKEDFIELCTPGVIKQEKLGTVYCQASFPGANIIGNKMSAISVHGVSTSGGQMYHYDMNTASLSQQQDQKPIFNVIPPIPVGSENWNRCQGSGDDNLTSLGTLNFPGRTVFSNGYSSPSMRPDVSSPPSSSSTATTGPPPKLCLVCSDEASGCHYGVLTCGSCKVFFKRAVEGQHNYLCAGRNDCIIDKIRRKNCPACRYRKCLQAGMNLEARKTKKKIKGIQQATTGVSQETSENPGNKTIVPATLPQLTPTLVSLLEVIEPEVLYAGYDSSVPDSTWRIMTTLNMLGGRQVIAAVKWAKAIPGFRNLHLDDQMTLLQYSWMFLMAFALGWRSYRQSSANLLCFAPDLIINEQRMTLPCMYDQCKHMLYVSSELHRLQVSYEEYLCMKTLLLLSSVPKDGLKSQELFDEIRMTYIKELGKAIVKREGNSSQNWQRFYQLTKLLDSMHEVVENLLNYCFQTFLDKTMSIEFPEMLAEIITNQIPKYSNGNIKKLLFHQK

Test [2] deals with T1, Glucocorticoid receptor. Briefly: Effect on human Glucocorticoid receptor (GR) in a whole cell assay to measure functional cellular GR-antagonism (GRAF).
Test [3] has as its target T1, Glucocorticoid receptor. As to the kind of experiment: Displacement of [3H]dexamethasone from human Glucocorticoid receptor (GR); Value ranges from 1273-2947 nM. The gist of the method:
(§1)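 Binding to human GR; IC50 reported as the geometric mean of two experiments (three for some values), each run in duplicate, with the range of the experiments given.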
In general terms: Loss of bound radioactivity is the signal in a displacement assay; it reports binding, not function.

Test [4] deals with T1, Glucocorticoid receptor. This is another data set of the same source.
Test [5] deals with T1, Glucocorticoid receptor. As to the kind of experiment: Displacement of [3H]dexamethasone from human Glucocorticoid receptor (GR); Value ranges from 1382-1049 nM. In a few lines: as §1
Test [6] addresses T1, Glucocorticoid receptor. The source holds these as a separate data set.
The target of test [7] is T1, Glucocorticoid receptor. As to the kind of experiment: Displacement of [3H]dexamethasone from human Glucocorticoid receptor (GR); Value ranges from 28-34 nM.
Test [8] addresses T1, Glucocorticoid receptor. This is another data set of the same source.
For test [9], the target named is T1, Glucocorticoid receptor. As to the kind of experiment: Displacement of [3H]dexamethasone from human Glucocorticoid receptor (GR); Value ranges from 559-1423 nM. In a few lines: as §1
Test [10] has as its target T1, Glucocorticoid receptor. Briefly: Effect on functional cellular GR-antagonism (GRAF) in human Glucocorticoid receptor (GR) expressing cells. In a few lines: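 Whole-cell functional GR antagonism measured in a genetically engineered mammalian cell line expressing GR; IC50 determined from 12-concentration compound curves.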
For test [11], the target named is T1, Glucocorticoid receptor. As to the kind of experiment: Displacement of [3H]dexamethasone from human Glucocorticoid receptor (GR); Value ranges from 9-12 nM.
Test [12] concerns the target T1, Glucocorticoid receptor. This is another data set of the same source.
Test [13] deals with T1, Glucocorticoid receptor. As to the kind of experiment: Displacement of [3H]dexamethasone from human Glucocorticoid receptor (GR); Value ranges from 106-131 nM.

As a reminder, the IC50 is the midpoint of a concentration-inhibition curve. Low values mean greater potency, high ones weaker potency. Regarding `COc1cccc2c1-c1ccc(NS(C)(=O)=O)cc1C(c1cccnc1)O2` (stereo not drawn), the IC50 in test [1] was 460 nM.

As for `COc1cccc2c1-c1ccc(N)cc1C(c1ccccc1)O2` (stereo not drawn), the 50% inhibitory concentration (IC50) in test [2] was determined as 2020 nM; in test [3], 1940 nM.

Compound `CCOc1ccc(CC2Oc3cccc(OC)c3-c3ccc(NS(C)(=O)=O)cc32)cc1` (stereo not drawn) displayed a 50% inhibitory concentration (IC50) in [4] of 548 nM.

Take `COC(=O)c1cccc2c1-c1ccc(NS(C)(=O)=O)cc1C(c1ccccc1)O2` (stereo not drawn): the IC50 in [5] turned out to be 1200 nM.

Regarding `COc1cccc2c1-c1ccc(NC(=O)c3ccccc3)cc1C(c1ccccc1)O2` (stereo not drawn), the IC50 in test [2] amounted to 289 nM; in test [6], 404 nM.

Consider `CCOC(=O)c1cccc(C2Oc3cccc(OC)c3-c3ccc(NS(C)(=O)=O)cc32)c1` (stereo not drawn), for which the IC50 in test [2] worked out at 296 nM; in test [7], 31 nM.

In test [8], `CS(=O)(=O)Nc1ccc2c(c1)C(c1ccccc1)Oc1cccc(-c3cccs3)c1-2` (stereo not drawn) gave an IC50 of 656 nM.

With `CS(=O)(=O)Nc1ccc2c(c1)C(c1ccccc1)Oc1cccc(O)c1-2` (stereo not drawn), the results for the IC50 in test [9] and in test [10] were 892 nM and 1810 nM, respectively.

`COc1cccc2c1-c1ccc(NS(C)(=O)=O)cc1C(c1ccc(Cl)cc1)O2` (stereo not drawn): the IC50 in [2] amounted to 129 nM; in test [11], 10 nM.

As for `COc1cccc2c1-c1ccc(NCc3ccccc3)cc1C(c1ccccc1)O2` (stereo not drawn), the IC50 in [2] came to 402 nM; in test [12] it was 910 nM.

Consider `COc1cccc2c1-c1ccc(NC(C)=O)cc1C(c1ccccc1)O2` (stereo not drawn), for which the values for the IC50 in test [13] and in [2] were 117 nM and 69 nM, respectively.
